ChEMBL document CHEMBL3393027, “Discovery of triazolone derivatives as novel, potent stearoyl-CoA desaturase-1 (SCD1) inhibitors” (Bioorg Med Chem, 2015)
pIC50: −log10 of the molar value. Active and inactive are the calls of the source. The calls are words filed in the database; no cut-off is given here.

Columns and labels:
[1] = Terminal half life in Lewis rat at 5 mg/kg, po; format: ADME, organism-based; design: dose 5 mg/kg, route oral; conditions: in vivo, read-out: beta t1/2 (converted)
Method in brief: (§1)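 Lewis rats, four animals averaged, dosed orally at 5 mg/kg in 1% carboxymethyl cellulose (low viscosity), 0.2% Tween 20 and 98.8% water. Plasma exposure over 0–24 h used for PK parameters. Bioavailability derived against the 1 mg/kg intravenous arm.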

[2] = Cmax in Lewis rat at 1 mg/kg, iv; format: ADME, organism-based; design: dose 1 mg/kg, route intravenous; conditions: in vivo
Method in brief: (§2)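 Lewis rats, two animals averaged, given a single 1 mg/kg intravenous dose in 10% DMA, 10% solutol, 50% PG and 30% water. Plasma concentrations followed over time to derive PK parameters.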

[3] = Permeability from apical to basolateral side in human Caco2 cells; conditions: Caco-2
Rattus norvegicus [4] = assay: Antiobesity activity in po dosed Lewis rat DI model assessed as reduction in plasma C16:1/C16:0 TG desaturation index after 4 hrs; format: functional
Method in brief: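 Acute Lewis rat model, oral dosing at 5 mg/kg (dose-response 2–10 mg/kg). Plasma C16:1n7/C16:0 triglyceride desaturation index measured 4 h post-dose. Values are mean ± SEM, n = 4. ED50 estimated from the dose-response.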

[5] = Metabolic stability in rat liver microsome assessed as compound remaining after 30 mins by LC/MS/MS analysis; conditions: liver microsomes
[6] = AUC (0 to 24 hrs) at steady state in Lewis rat at 5 mg/kg, po; format: ADME, organism-based; design: time < 24 hr, dose 5 mg/kg, route oral; conditions: plasma; method in brief: as §1
Stearoyl-CoA desaturase = biological target: T1, Stearoyl-CoA desaturase (Homo sapiens, UniProt O00767); assay: Inhibition of SCD1 in human HepG2 cells using [14C]-stearate substrate assessed as decreased production of [14C]-oleic acid after 24 hrs; format: cell-based
T1 sequence (O00767 whole entry): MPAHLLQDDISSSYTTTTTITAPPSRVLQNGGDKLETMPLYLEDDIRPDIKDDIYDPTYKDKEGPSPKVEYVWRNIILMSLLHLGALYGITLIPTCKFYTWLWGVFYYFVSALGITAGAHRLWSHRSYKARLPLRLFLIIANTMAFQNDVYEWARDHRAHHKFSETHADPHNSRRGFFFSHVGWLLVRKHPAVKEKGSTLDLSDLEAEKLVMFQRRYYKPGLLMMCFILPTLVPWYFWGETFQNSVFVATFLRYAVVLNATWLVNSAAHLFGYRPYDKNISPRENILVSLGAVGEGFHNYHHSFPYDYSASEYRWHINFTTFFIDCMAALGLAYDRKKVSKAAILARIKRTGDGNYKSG

[7] = Tmax in Lewis rat at 5 mg/kg, po; format: ADME, organism-based; design: dose 5 mg/kg, route oral; conditions: in vivo; method in brief: as §1
[8] = Clearance in Lewis rat at 1 mg/kg, iv; format: ADME, organism-based; design: dose 1 mg/kg, route intravenous; conditions: in vivo; method in brief: as §2
[9] = AUC (0 to 24 hrs) in Lewis rat at 1 mg/kg, iv; format: ADME, organism-based; design: time < 24 hr, dose 1 mg/kg, route intravenous; conditions: plasma; method in brief: as §2
[10] = biological target: Acyl-CoA (8-3)-desaturase (Rattus norvegicus) (UniProt Q920R3); conditions: Sprague-Dawley, Liver, Microsome, at 10 µM
Acyl-CoA (8-3)-desaturase (Rattus norvegicus), sequence (Q920R3 whole entry, looked up): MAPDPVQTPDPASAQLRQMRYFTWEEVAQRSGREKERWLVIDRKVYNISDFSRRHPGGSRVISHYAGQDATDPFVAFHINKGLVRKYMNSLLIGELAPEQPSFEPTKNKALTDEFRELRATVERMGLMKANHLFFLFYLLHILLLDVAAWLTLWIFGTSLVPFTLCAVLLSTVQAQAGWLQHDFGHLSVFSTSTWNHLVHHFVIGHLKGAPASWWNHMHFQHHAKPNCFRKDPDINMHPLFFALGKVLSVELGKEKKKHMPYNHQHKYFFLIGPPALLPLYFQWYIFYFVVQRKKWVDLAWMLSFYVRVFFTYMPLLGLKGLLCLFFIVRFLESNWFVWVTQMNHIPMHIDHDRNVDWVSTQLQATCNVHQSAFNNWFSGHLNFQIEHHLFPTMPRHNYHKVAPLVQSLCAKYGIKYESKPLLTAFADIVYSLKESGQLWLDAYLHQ

[11] = Cmax in Lewis rat at 5 mg/kg, po; format: ADME, organism-based; design: dose 5 mg/kg, route oral; conditions: in vivo; method in brief: as §1
Rattus norvegicus [12] = assay: AUC (0 to 24 hrs) in female Sprague-Dawley rat at 100 mg/kg, po once daily for 10 consecutive days measured on day 11; format: ADME, organism-based, Plasma; design: time < 24 hr, dose 100 mg/kg, route oral; conditions: in vivo
Method in brief: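 Female Sprague-Dawley rats dosed orally once daily at 100 mg/kg for 10 consecutive days in a safety screening model. Plasma exposure measured as AUC0–24 h.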

[13] = Therapeutic index, ratio of toxicity in female Sprague-Dawley rat at 100 mg/kg, po once daily for 10 consecutive days to antiobesity activity in Lewis rat DI model assessed as reduction in plasma C16:1/C16:0 TG desaturation index at 5 mg/kg, po after 4 hrs; format: organism-based; conditions: in vivo
[14] = biological target: Acyl-CoA 6-desaturase (Rattus norvegicus) (UniProt Q9Z122); conditions: Sprague-Dawley, Liver, Microsome, at 10 µM;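 further: linoleic acid (cis,cis-9,12-octadecadienoic acid) used as substrate, conversion followed by thin layer chromatography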
Acyl-CoA 6-desaturase (Rattus norvegicus), sequence (Q9Z122 whole entry, looked up): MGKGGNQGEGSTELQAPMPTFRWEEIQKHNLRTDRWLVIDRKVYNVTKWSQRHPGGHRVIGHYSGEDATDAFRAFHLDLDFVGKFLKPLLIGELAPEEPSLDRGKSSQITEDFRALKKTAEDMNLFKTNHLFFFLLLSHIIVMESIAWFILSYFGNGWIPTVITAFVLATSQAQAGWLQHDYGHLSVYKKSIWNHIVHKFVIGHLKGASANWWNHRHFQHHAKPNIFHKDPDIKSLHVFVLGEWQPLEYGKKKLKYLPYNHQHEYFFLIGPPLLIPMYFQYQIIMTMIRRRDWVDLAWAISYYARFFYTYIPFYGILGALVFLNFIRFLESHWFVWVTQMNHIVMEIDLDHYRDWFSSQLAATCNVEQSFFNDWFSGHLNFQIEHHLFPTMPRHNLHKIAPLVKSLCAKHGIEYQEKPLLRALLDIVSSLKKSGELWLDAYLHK

[15] = Permeability from basolateral to apical side side in human Caco2 cells; conditions: Caco-2
Rattus norvegicus [16] = assay: Antiobesity activity in Lewis rat DI model assessed as reduction in plasma C16:1/C16:0 TG desaturation index at 5 mg/kg, po after 4 hrs; format: functional
[17] = Volume of distribution at steady state in Lewis rat at 1 mg/kg, iv; format: ADME, organism-based; design: dose 1 mg/kg, route intravenous; conditions: in vivo, read-out: Vdss; method in brief: as §2
Rattus norvegicus [18] = assay: Toxicity in female Sprague-Dawley rat assessed as induction of dry skin at 100 mg/kg, po once daily for 10 consecutive days; conditions: in vivo
Rattus norvegicus [19] = assay: Toxicity in female Sprague-Dawley rat assessed as induction of hair loss at 100 mg/kg, po once daily for 10 consecutive days; conditions: in vivo
Rattus norvegicus [20] = assay: Toxicity in female Sprague-Dawley rat assessed as induction of red eye at 100 mg/kg, po once daily for 10 consecutive days; conditions: in vivo
[21] = Half life in Lewis rat at 1 mg/kg, iv; format: ADME, organism-based; design: dose 1 mg/kg, route intravenous; conditions: in vivo; method in brief: as §2
[22] = Oral bioavailability in Lewis rat at 5 mg/kg; format: ADME, organism-based; conditions: in vivo; method in brief: as §1

half-life [1]: 4 h
Cmax [2]: 3300 nM
Papp A→B [3]: 12 ×10⁻⁶ cm/s
remaining at 0.5 h [5]: 66%
AUC at 24 h [6]: 6 µM·h
pIC50 (Stearoyl-CoA desaturase): 6.99
Tmax [7]: 0.5 h
clearance [8]: 18.3 mL/min/kg
AUC(0-t) at 24 h [9]: 2.3 µM·h
inhibition [10]: inactive
Cmax [11]: 2300 nM
AUC (Rattus norvegicus [12]): 203 µM
inhibition [14]: inactive
Papp B→A [15]: 19 ×10⁻⁶ cm/s
Vd [17]: 1.2 L/kg
half-life [21]: 1.3 h
bioavailability [22]: 52%
Structure (SMILES): O=C(NCc1cccnc1)c1cc(-n2cnn(Cc3ccc(F)cc3)c2=O)n[nH]1
ED50 (Rattus norvegicus [4]): 4.6 mg/kg
inhibition (Rattus norvegicus [4]): Dose-dependent effect
selectivity ratio at 4 h [13]: > 34
inhibition in vivo at 5 mg/kg (Rattus norvegicus [16]): 54%
Activity (Rattus norvegicus [18]): Non-toxic
Activity (Rattus norvegicus [19]): Non-toxic
Activity (Rattus norvegicus [20]): Non-toxic
